This is an account of results in ChEMBL document CHEMBL4251567 (Eur J Med Chem, 2018).

The target of assay [1] is Histone deacetylase 2 (Homo sapiens) (UniProt Q92769). Kind of assay: Inhibition of HDAC2 in human HeLa-S3 cell lysates assessed as remaining activity at 5 uM preincubated for 15 mins followed by HDAC-Glo substrate addition measured after 30 to 40 mins by […] relative to control. The essentials: (§1)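 Same antibody-capture format as the other class I isoforms. HeLa-S3 lysate added at 100 μg/mL for HDAC1 and HDAC2, 1 h at 4 °C, then washed. Inhibitor in DMSO preincubated 15 min at RT; HDAC-Glo reagent added and luminescence read after 30-40 min. Concentrations are final. Signal corrected against a well without antibody; activity expressed as % of DMSO control.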

Assay [2] deals with T1, Protein deacetylase HDAC6 (Homo sapiens) (UniProt Q9UBN7).
T1 sequence (whole entry): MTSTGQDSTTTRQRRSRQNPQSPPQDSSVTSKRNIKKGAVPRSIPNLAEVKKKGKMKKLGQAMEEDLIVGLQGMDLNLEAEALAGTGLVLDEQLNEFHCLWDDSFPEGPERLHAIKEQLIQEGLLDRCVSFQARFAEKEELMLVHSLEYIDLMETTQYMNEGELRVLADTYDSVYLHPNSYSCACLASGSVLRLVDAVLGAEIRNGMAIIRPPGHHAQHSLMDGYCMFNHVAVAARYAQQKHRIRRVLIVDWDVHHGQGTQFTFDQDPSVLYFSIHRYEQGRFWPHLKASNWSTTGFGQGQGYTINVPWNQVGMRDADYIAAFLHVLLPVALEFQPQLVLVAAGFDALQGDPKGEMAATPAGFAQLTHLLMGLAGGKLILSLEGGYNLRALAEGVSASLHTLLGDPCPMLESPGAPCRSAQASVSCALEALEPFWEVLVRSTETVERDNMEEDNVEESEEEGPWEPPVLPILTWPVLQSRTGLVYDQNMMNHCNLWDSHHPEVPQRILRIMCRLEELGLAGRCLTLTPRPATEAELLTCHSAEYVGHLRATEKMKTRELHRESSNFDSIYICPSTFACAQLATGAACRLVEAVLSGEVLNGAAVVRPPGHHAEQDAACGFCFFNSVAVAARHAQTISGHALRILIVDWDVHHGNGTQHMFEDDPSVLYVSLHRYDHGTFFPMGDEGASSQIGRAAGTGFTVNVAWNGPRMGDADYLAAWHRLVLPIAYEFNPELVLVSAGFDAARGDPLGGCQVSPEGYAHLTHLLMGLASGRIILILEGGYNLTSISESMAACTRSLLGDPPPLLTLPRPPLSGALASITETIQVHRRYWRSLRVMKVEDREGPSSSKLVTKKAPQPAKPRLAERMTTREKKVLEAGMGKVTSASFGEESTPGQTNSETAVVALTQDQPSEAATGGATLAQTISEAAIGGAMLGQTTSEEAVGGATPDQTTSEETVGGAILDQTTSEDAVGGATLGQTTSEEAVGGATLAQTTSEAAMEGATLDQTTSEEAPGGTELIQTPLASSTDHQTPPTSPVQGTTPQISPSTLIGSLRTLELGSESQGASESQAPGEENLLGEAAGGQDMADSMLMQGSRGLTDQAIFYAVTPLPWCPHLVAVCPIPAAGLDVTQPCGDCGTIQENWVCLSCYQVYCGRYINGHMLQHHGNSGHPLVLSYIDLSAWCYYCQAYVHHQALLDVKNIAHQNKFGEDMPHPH
Kind of assay: Inhibition of HDAC6 in human U937 cells assessed as increase in acetyl-alpha-tubulin levels after 18 hrs by Western blot method. Format: cell-based. The essentials:
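U937 cells (10^6/well in RPMI-1640 with 10% FCS) treated 18 h at 37 °C, 5% CO2 with inhibitor or DMSO (1% final). Lysates separated on 16% SDS-PAGE and blotted to PVDF. Probed with anti-acetyl-α-tubulin(Lys40) and anti-acetyl-H3(Lys9), GAPDH as load control; ECL detection. Blots representative of three trials.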

Assay [3] concerns the target Histone deacetylase 1 (Homo sapiens) (UniProt Q13547). Put plainly: Inhibition of HDAC1 in human HeLa-S3 cell lysates assessed as remaining activity at 1.25 uM preincubated for 15 mins followed by HDAC-Glo substrate addition measured after 30 to 40 mins by […] relative to control. The essentials: (§2)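 HDAC1 was captured from HeLa-S3 lysate (100 μg/mL) onto wells precoated with anti-HDAC1 antibody (10 μg/mL, carbonate buffer pH 9.4) and milk-blocked, 1 h at 4 °C, then washed. Inhibitor in DMSO was added in HDAC-Glo buffer for 15 min at room temperature. HDAC-Glo reagent was added and luminescence read after 30-40 min. Concentrations are final. No-antibody background subtracted; % of DMSO control.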

The target of assay [4] is Histone deacetylase 2 (Homo sapiens) (UniProt Q92769). Put plainly: Inhibition of HDAC2 in human HeLa-S3 cell lysates assessed as remaining activity at 1.25 uM preincubated for 15 mins followed by HDAC-Glo substrate addition measured after 30 to 40 mins by […] relative to control. The essentials: as §1
In assay [5] the target is T2, Histone deacetylase (Homo sapiens) (UniProt Q13547+O15379+Q9UBN7+Q92769+Q9UQL6+Q8WUI4+Q9BY41+Q96DB2+P56524+Q9UKV0+Q969S8). Put plainly: Inhibition of HDAC in human HeLa-S3 cell lysates assessed as residual activity at 2.4 x 10^-5 M preincubated for 15 mins followed by HDAC-Glo substrate addition measured after 35 mins by […] relative to control. Format: protein assay.

The target in assay [6] is T2, Histone deacetylase (Homo sapiens). Put plainly: Inhibition of HDAC in human HeLa-S3 cell lysates assessed as residual activity at 3 x 10^-6 M preincubated for 15 mins followed by HDAC-Glo substrate addition measured after 35 mins by […] relative to control. In kind it is protein assay.
In assay [7] the target is Histone deacetylase 1 (Homo sapiens) (UniProt Q13547). Put plainly: Inhibition of HDAC1 in human HeLa-S3 cell lysates assessed as remaining activity at […] preincubated for 15 mins followed by HDAC-Glo substrate addition measured after 30 to 40 mins by […] relative to control.
For assay [8], the target named is T1, Protein deacetylase HDAC6 (Homo sapiens). Put plainly: Inhibition of HDAC6 in human HeLa-S3 cell lysates assessed as remaining activity at […] preincubated for 15 mins followed by HDAC-Glo substrate addition measured after 30 to 40 mins by […] relative to control.
Assay [9] has as its target Histone deacetylase 1 (Homo sapiens) (UniProt Q13547). Put plainly: Inhibition of HDAC1 in human HeLa-S3 cell lysates assessed as remaining activity at 1.6 x 10^-5 M preincubated for 15 mins followed by HDAC-Glo substrate addition measured after 30 to 40 mins by […] relative to control. Summed up:
as §2

The target is the same in assay [10]. Kind of assay: Inhibition of HDAC1 in human HeLa-S3 cell lysates assessed as remaining activity at 4 x 10^-6 M preincubated for 15 mins followed by HDAC-Glo substrate addition measured after 30 to 40 mins by […] relative to control. Summed up: as §2
In assay [11] the target is Histone deacetylase 2 (Homo sapiens) (UniProt Q92769). Put plainly: Inhibition of HDAC2 in human HeLa-S3 cell lysates assessed as remaining activity at 8 x 10^-6 M preincubated for 15 mins followed by HDAC-Glo substrate addition measured after 30 to 40 mins by […] relative to control. The essentials: as §1

Sequence of Histone deacetylase 2 (Homo sapiens) (Q92769 whole entry, canonical isoform): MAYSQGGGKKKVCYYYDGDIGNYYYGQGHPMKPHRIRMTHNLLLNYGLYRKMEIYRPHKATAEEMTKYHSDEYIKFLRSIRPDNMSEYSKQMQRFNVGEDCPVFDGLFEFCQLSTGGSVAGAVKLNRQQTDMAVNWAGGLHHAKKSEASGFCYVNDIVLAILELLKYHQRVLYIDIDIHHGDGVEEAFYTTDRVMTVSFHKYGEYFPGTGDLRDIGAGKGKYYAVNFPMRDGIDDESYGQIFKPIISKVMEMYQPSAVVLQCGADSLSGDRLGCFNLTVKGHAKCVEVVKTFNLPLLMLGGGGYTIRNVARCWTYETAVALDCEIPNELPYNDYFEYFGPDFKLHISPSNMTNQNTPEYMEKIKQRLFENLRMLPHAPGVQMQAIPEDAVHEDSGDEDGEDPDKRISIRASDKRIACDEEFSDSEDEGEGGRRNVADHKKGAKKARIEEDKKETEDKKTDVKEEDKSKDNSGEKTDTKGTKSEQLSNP
Sequence of Histone deacetylase 1 (Homo sapiens) (Q13547 whole entry): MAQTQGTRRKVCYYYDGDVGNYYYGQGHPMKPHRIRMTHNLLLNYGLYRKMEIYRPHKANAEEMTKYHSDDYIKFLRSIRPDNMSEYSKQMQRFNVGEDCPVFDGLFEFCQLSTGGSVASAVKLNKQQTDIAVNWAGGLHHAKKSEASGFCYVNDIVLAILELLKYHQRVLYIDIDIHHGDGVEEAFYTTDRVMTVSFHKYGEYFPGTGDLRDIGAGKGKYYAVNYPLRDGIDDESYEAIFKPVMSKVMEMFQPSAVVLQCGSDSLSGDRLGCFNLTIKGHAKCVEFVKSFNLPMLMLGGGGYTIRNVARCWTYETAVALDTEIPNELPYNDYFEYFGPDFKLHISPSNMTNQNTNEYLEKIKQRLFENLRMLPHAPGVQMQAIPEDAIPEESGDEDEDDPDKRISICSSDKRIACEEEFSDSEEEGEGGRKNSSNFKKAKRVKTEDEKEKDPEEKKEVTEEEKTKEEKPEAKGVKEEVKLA

With `O=C(CCC(CCCC(=O)Nc1ccccc1)Cc1ccccc1)NO` (racemic), the Activity in assay [1] was 92%. Besides, the inhibition result in assay [2] was “Dose-dependent effect”.

For `CCCCCCC(CCCC(=O)Nc1ccccc1)CCC(=O)NO` (stereo unspecified), the Activity in assay [3] was found to be 97%; in assay [4], 101%.

For `CCC(CCCC(=O)Nc1ccccc1)CCC(=O)NO` (stereo unspecified), the Activity in assay [5] was found to be 31%; in assay [6], 92%; in assay [7], 91%; in assay [8], 18%; in [9], 19%; in assay [10], 58%. The Activity in assay [11] worked out at 34%.
